Measured values taken from ChEMBL document CHEMBL4622983, “Structure-Activity Relationship Studies of α-Ketoamides as Inhibitors of the Phospholipase A and Acyltransferase Enzyme Family” (J Med Chem, 2020).
Active and inactive are the calls of the source. No cut-off for these calls is given here.

Legend:
[1] = target: T1, Phospholipase A and acyltransferase 5 (Homo sapiens, UniProt Q96KN8); assay: Inhibition of full-length C-terminal FLAG-tagged human PLAAT5 expressed in HEK293T cell lysate preincubated for 30 mins followed by MB064 addition and measured after 20 mins by SDS-PAGE based ABPP analysis; assay type: cell-free, HEK-293T
T1 sequence (Q96KN8 whole entry): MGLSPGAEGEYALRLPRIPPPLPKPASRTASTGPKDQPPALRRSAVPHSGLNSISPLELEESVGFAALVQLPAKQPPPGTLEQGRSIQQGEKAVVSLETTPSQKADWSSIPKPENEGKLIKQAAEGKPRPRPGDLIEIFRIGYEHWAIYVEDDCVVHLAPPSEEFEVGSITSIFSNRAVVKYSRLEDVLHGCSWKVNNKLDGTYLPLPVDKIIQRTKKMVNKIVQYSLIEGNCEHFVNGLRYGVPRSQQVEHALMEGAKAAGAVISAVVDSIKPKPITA
Summary of the method: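 Dose–response competitive ABPP on cytosol only, from HEK293T overexpressing FLAG-tagged PLAAT. Inhibitor 30 min rt, then MB064 20 min rt. PLAAT2 0.25 μg/μL with 250 nM probe; PLAAT3 0.5 μg/μL with 250 nM; PLAAT4 and PLAAT5 1 μg/μL with 500 nM. Fluorescence normalized to Coomassie. IC50 from curves, reported as pIC50 ± SEM, n = 3.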

[2] = target: Cannabinoid receptor 2 (Homo sapiens) (UniProt P34972); assay: Displacement of [3H]CP55940 from human CB2 receptor expressed in CHOK1 cell membranes at 10 uM by liquid scintillation spectrometry analysis; settings: CHO-K1
Chain of Cannabinoid receptor 2 (Homo sapiens) (P34972 whole entry): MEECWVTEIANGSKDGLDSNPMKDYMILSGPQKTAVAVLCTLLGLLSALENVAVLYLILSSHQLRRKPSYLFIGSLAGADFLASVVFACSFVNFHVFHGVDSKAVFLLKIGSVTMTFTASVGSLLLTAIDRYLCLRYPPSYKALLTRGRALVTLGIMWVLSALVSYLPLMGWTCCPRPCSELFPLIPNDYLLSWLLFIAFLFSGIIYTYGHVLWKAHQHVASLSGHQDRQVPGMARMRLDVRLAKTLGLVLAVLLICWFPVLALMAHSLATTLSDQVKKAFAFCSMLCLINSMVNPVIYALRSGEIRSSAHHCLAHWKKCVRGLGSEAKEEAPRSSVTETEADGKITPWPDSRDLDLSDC
Summary of the method: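 [3H]CP55940 displacement at human CB1 or CB2 receptors, single test concentration 10 μM. Result expressed as % radioligand displacement ± SD (N = 2, n = 2).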

[3] = target: N-acyl-phosphatidylethanolamine-hydrolyzing phospholipase D (Homo sapiens) (UniProt Q6IQ20); assay: Inhibition of full length human NAPE-PLD expressed in HEK293T cells assessed as enzyme remaining activity at 10 uM using PED6 as substrate preincubated for 30 mins followed by substrate addition and measured for 1 hr at 2 mins relative to control; assay type: cell-based; settings: HEK-293T
Chain of N-acyl-phosphatidylethanolamine-hydrolyzing phospholipase D (Homo sapiens) (Q6IQ20 whole entry, looked up): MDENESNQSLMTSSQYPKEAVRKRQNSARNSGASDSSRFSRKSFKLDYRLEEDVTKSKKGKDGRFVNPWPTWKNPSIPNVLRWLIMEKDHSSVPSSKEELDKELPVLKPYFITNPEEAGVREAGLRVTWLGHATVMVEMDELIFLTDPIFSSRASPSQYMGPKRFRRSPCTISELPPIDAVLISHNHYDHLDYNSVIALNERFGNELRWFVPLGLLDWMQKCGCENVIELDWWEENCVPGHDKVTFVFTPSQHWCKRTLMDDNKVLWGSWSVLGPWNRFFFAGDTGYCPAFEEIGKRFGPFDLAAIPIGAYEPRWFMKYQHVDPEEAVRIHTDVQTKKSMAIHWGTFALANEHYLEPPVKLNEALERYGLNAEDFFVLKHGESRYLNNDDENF

[4] = target: Cytosolic phospholipase A2 epsilon (Homo sapiens) (UniProt Q3MJ16); assay: Inhibition of full length human PLA2G4E assessed as enzyme remaining activity at 10 uM using FP-TAMRA as substrate preincubated for 30 mins followed by substrate addition and measured after 5 mins by SDS-PAGE based ABPP analysis relative to control
Chain of Cytosolic phospholipase A2 epsilon (Homo sapiens) (Q3MJ16 whole entry): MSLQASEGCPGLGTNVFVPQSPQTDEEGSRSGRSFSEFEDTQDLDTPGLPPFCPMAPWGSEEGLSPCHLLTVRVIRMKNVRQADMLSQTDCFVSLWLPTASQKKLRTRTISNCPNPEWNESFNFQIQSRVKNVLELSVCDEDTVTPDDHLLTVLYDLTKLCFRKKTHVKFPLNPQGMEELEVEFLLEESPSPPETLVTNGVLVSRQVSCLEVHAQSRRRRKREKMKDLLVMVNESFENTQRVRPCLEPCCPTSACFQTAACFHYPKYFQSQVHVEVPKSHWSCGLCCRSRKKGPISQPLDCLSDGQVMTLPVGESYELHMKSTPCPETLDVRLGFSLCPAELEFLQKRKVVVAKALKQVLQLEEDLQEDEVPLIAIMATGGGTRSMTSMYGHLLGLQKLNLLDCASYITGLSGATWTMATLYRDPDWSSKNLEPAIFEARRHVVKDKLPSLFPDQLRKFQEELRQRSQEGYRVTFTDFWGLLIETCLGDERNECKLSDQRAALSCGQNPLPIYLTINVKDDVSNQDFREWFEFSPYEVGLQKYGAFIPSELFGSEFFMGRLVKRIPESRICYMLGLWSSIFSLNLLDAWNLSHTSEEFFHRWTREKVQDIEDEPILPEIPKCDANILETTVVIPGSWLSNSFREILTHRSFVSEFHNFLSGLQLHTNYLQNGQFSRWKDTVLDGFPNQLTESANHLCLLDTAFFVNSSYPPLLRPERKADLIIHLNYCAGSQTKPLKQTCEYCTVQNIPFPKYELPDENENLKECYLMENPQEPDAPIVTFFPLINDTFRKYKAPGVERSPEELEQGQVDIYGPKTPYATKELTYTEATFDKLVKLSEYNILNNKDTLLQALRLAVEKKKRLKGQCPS
Summary of the method: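 hPLA2G4E-overexpressing membrane lysate (1 μg/μL) preincubated with 10 μM inhibitor for 30 min at rt. FP-TAMRA 50 nM added for 5 min at rt. Resolved on 8% SDS-PAGE, fluorescence normalized to Coomassie. Reported as % remaining activity ± SD, n = 3.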

[5] = target: Diacylglycerol lipase-alpha (Mus musculus) (UniProt Q6WQJ1); assay: Inhibition of mouse brain membrane DAGLalpha assessed as enzyme remaining activity at 10 uM preincubated for 30 mins followed by MB064 or FP-TAMRA addition and measured after 15 mins by SDS-PAGE based ABPP analysis relative to control; assay type: cell membranes
Chain of Diacylglycerol lipase-alpha (Mus musculus) (Q6WQJ1 whole entry): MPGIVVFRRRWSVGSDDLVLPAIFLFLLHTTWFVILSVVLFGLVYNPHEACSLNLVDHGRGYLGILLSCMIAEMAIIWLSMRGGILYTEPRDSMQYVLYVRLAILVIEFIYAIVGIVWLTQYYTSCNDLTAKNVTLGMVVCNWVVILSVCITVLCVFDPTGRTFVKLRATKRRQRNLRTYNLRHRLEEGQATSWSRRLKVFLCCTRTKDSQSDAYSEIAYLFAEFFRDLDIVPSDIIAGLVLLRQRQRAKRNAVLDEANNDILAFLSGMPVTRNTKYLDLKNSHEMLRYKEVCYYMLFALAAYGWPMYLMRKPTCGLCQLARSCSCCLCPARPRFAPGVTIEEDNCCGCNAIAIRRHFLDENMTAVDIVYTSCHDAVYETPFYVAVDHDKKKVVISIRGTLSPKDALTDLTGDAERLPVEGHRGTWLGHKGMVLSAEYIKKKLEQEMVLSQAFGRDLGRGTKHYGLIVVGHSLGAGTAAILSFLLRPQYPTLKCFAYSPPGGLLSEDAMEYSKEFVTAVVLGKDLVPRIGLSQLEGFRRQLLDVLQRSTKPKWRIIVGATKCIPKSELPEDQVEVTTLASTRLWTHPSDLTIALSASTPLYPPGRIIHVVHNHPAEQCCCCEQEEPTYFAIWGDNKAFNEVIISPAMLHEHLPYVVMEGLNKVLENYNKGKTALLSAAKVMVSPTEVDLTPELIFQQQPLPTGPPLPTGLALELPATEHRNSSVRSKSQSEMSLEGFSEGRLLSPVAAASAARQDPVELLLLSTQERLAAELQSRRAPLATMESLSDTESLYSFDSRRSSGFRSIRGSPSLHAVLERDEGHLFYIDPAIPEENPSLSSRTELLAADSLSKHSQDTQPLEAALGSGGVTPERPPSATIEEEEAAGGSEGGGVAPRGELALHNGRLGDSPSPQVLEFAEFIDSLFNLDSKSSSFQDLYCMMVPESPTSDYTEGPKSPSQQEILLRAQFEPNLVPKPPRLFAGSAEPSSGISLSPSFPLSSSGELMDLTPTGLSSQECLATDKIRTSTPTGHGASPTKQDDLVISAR
Summary of the method: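 Mouse brain membrane proteome (2 μg/μL) preincubated with 10 μM inhibitor for 30 min at rt. Then MB064 250 nM or FP-TAMRA 500 nM for 15 min at rt. Resolved on 10% SDS-PAGE, fluorescence normalized to Coomassie. Reported as % remaining activity ± SD, n = 3.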

[6] = target: T2, Phospholipase A and acyltransferase 2 (Homo sapiens) (UniProt Q9NWW9); assay: Inhibition of full-length C-terminal FLAG-tagged human PLAAT2 expressed in human U2OS cells assessed as reduction in absolute N-palmitoylethanolamine level at 10 uM incubated for 4 hrs by LC-MS/MS analysis; assay type: cell-based
T2 sequence (whole entry): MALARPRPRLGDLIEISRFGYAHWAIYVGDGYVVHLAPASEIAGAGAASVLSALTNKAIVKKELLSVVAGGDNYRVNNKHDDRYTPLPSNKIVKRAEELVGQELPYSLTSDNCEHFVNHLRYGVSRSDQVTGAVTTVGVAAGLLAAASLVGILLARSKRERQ
Summary of the method: (§1)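 U2OS cells transfected with PLAAT2, PLAAT5 or empty vector (PEI, 1:5 plasmid/PEI). At 24 h, switched to serum-free medium with 10 μM compound (0.1% DMSO) or DMSO for 4 h at 37 °C. Pellets extracted with MTBE against deuterated internal standards. NAEs, 2-AG and free fatty acids quantified by LC–MS/MS, normalized to live cell count. Four biological replicates; one-way ANOVA.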

[7] = target: T3, Phospholipase A and acyltransferase 5 (Homo sapiens) (UniProt Q96KN8); assay: Inhibition of full-length C-terminal FLAG-tagged human PLAAT5 expressed in human U2OS cells assessed as reduction in absolute N-eicosapentaenoylethanolamine level at 10 uM incubated for 4 hrs by LC-MS/MS analysis; assay type: cell-based; summary of the method: as §1
T3 sequence (whole entry): T1 sequence (Q96KN8 whole entry)

U2OS [8] = assay: Downregulation of N-palmitoleoylethanolamine level in human U2OS cells at 10 uM after 4 hrs by LC-MS/MS analysis; assay type: functional, cell-based; summary of the method: as §1
U2OS [9] = assay: Downregulation of N-linoleoylethanolamine level in human U2OS cells at 10 uM after 4 hrs by LC-MS/MS analysis; assay type: functional, cell-based; summary of the method: as §1
U2OS [10] = assay: Downregulation of N-docosahexaenoylethanolamine level in human U2OS cells at 10 uM after 4 hrs by LC-MS/MS analysis; assay type: functional, cell-based; summary of the method: as §1
[11] = target: T2, Phospholipase A and acyltransferase 2 (Homo sapiens); assay: Inhibition of full-length C-terminal FLAG-tagged human PLAAT2 expressed in human U2OS cells assessed as reduction in arachidonic acid level at 10 uM incubated for 4 hrs by LC-MS/MS analysis; assay type: cell-based; summary of the method: as §1
[12] = target: T3, Phospholipase A and acyltransferase 5 (Homo sapiens); assay: Inhibition of full-length C-terminal FLAG-tagged human PLAAT5 expressed in human U2OS cells assessed as reduction in N-docosahexaenoylethanolamine level at 10 uM incubated for 4 hrs by LC-MS/MS analysis; assay type: cell-based; summary of the method: as §1
[13] = target: T2, Phospholipase A and acyltransferase 2 (Homo sapiens); assay: Inhibition of full-length C-terminal FLAG-tagged human PLAAT2 expressed in human U2OS cells assessed as reduction in 2-AG level at 10 uM incubated for 4 hrs by LC-MS/MS analysis; assay type: cell-based; summary of the method: as §1
[14] = target: T3, Phospholipase A and acyltransferase 5 (Homo sapiens); assay: Inhibition of full-length C-terminal FLAG-tagged human PLAAT5 expressed in human U2OS cells assessed as reduction in 2-AG level at 10 uM incubated for 4 hrs by LC-MS/MS analysis; assay type: cell-based; summary of the method: as §1
U2OS [15] = assay: Inhibition of serine hydrolase in human U2OS cytosolic fraction at 10 uM preincubated for 30 mins followed by MB064 addition and measured after 15 mins by SDS-PAGE based competitive ABPP analysis
Summary of the method: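 U2OS cytosol or membrane lysate at 2.5 μg/μL, pretreated with inhibitor or DMSO vehicle for 30 min at rt. Probe then added for 15 min at rt: MB064 at 2 μM or FP-TAMRA at 500 nM. Samples denatured in Laemmli buffer and resolved by SDS-PAGE. In-gel fluorescence scanned at Cy3/Cy5 settings and normalized to Coomassie staining.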

[16] = target: Cytosolic phospholipase A2 (Homo sapiens) (UniProt P47712); assay: Inhibition of human PLA2G4A expressed in HEK293T cell lysates at 50 uM preincubated for 30 mins followed by FP-TAMRA addition and measured after 20 mins by SDS-PAGE based competitive ABPP analysis; assay type: cell-free; settings: HEK-293T
Chain of Cytosolic phospholipase A2 (Homo sapiens) (P47712 whole entry): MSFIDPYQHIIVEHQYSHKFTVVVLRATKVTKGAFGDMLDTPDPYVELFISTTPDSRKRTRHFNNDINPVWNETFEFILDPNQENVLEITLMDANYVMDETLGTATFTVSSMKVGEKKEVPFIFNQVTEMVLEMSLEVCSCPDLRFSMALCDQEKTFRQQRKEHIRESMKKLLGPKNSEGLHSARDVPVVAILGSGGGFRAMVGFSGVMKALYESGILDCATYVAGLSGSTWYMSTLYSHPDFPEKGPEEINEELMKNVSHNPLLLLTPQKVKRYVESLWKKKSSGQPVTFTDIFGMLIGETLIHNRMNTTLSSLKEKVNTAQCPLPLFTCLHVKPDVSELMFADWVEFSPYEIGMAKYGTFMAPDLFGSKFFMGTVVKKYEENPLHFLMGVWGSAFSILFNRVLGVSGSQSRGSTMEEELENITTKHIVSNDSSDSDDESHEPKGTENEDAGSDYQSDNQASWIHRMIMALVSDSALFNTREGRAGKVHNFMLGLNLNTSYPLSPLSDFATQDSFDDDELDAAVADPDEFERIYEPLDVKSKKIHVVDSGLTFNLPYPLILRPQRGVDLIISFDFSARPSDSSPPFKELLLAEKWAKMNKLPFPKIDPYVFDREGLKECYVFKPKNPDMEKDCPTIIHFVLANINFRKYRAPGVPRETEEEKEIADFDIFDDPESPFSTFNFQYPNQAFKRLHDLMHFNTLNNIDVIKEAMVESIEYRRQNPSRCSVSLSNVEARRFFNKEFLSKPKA

IC50 [1]: 39.8 nM | Activity [2]: 32% | Activity [3]: 92% | Activity [4]: 95% | Activity [5]: 97% | inhibition [6]: Active | inhibition [7]: Active | inhibition [11]: inactive | inhibition [12]: inactive | inhibition [13]: inactive | inhibition [14]: inactive | inhibition (U2OS [15]): inactive | inhibition [16]: inactive
SMILES: O=C(CCCc1ccccc1)C(=O)NCCc1ccc(Oc2ccccc2)cc1
inhibition (U2OS [8]): inactive | inhibition (U2OS [9]): inactive | inhibition (U2OS [10]): inactive
